Measurements as given in ChEMBL document CHEMBL1122458, “beta-Carbolines as benzodiazepine receptor ligands. 1. Synthesis and benzodiazepine receptor interaction of esters of beta-carboline-3-carboxylic acid” (J Med Chem, 1983).
pIC50: −log10 of the molar value.

What was measured:
[1] = target: GABA-A receptor; anion channel; test: Concentration that inhibits specific [3H]flunitrazepam binding to benzodiazepine receptor in bovine brain
Method in brief: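 Bovine cortex (frozen, -20 °C) homogenized in 50 mM Tris-HCl pH 7.4, spun 48000g 10 min, pellet resuspended; incubated 45 min with 0.2 nM [3H]flunitrazepam (final) and displacers. Rapid filtration over GF-B filters, three ice-cold washes, scintillation counting. Nonspecific binding with 10 µM diazepam. IC50 by log probit analysis, four to six concentrations, each in triplicate.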

[2] = target: GABA-A receptor; anion channel (Mus musculus) (UniProt Q8BHJ7+P26048+Q8QZW7+P50571+Q9R0Y8+P22723+A2AMW3+P62812+Q9JLF1+P26049+P22933+Q9D6F4+P63080+P27681+P16305); test: In vivo inhibition of specific [3H]flunitrazepam binding in mouse brain 10 minute after iv administration of 15 uM/Kg; format: organism-based
Method in brief: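 Mouse brain ex vivo: specific [3H]flunitrazepam binding measured 10 min after iv dosing at 15 µmol/kg; reported as percent inhibition of specific binding, mean ± SEM of four determinations.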

Question: `COC(=O)C1Cc2c([nH]c3ccccc23)CN1` (stereo unspecified) was tested. Which pIC50 [1] did it give?
Answer: 6.60

Question: What about the inhibition [2] of the same molecule?
Answer: 6.1%

Question: With `O=C(O)c1cc2c3ccccc3nc-2c[nH]1` as the molecule, how does the pIC50 [1] read?
Answer: 5.14

Question: With `COCCOC(=O)c1cc2c3ccccc3nc-2c[nH]1` as the molecule, how does the pIC50 [1] read?
Answer: 6.84

Question: What about the inhibition [2] of the same molecule?
Answer: 34.6%

Question: Which results are given for `CN(C)CCOC(=O)c1cc2c3ccccc3nc-2c[nH]1`?
Answer: pIC50 [1]: 6.48; inhibition [2]: 13.4%

Question: `O=C(OCc1cccnc1)c1cc2c3ccccc3nc-2c[nH]1` was tested. Which pIC50 [1] did it give?
Answer: 7.47

Question: What about the inhibition [2] of the same molecule?
Answer: 49.4%

Question: With `N#CCCOC(=O)c1cc2c3ccccc3nc-2c[nH]1` as the molecule, how does the pIC50 [1] read?
Answer: 7.57

Question: What about the inhibition [2] of the same molecule?
Answer: 44.4%

Question: `[2H]C([2H])([2H])OC(=O)c1cc2c(cn1)[nH]c1ccccc12` was tested. Which pIC50 [1] did it give?
Answer: 8.28

Question: How did the pIC50 [1] turn out when `CCCOC(=O)C1Cc2c([nH]c3ccccc23)CN1` (stereo unspecified) was run?
Answer: 5.36

Question: What does the source list for `O=C(OCCF)c1cc2c3ccccc3nc-2c[nH]1`?
Answer: pIC50 [1]: 7.57; inhibition [2]: 55.3%

Question: What does the source list for `COC(=O)c1cc2c(cn1)[nH]c1ccccc12` [BETA-CCM]?
Answer: pIC50 [1]: 8.60; inhibition [2]: 51.2%

Question: With `O=C(O)C1Cc2c([nH]c3ccccc23)CN1` (stereo unspecified) as the molecule, how does the pIC50 [1] read?
Answer: 4.66

Question: What does the source list for `CCCOC(=O)c1cc2c(cn1)[nH]c1ccccc12`?
Answer: pIC50 [1]: 8.34; inhibition [2]: 62.7%

Question: What does the source list for `O=C(OCCCl)c1cc2c3ccccc3nc-2c[nH]1`?
Answer: pIC50 [1]: 7.66; inhibition [2]: 89%

Question: `CCOC(=O)C1Cc2c([nH]c3ccccc23)CN1` (stereo unspecified) was tested. Which pIC50 [1] did it give?
Answer: 5.22

Question: `O=C(OCc1ccccc1)c1cc2c3ccccc3nc-2c[nH]1` was tested. Which pIC50 [1] did it give?
Answer: 7.68

Question: And the inhibition [2]?
Answer: 38.4%

Question: `O=C(OCc1ccccc1)C1Cc2c([nH]c3ccccc23)CN1` (stereo unspecified) was tested. Which pIC50 [1] did it give?
Answer: 5.57

Question: With `CCCCOC(=O)C1Cc2c([nH]c3ccccc23)CN1` (stereo unspecified) as the molecule, how does the pIC50 [1] read?
Answer: 5.32

Question: Which results are given for `CCCCOC(=O)c1cc2c(cn1)[nH]c1ccccc12`?
Answer: pIC50 [1]: 7.54; inhibition [2]: 54.9%

Question: Which results are given for `CCOC(=O)c1cc2c(cn1)[nH]c1ccccc12`?
Answer: pIC50 [1]: 8.85; inhibition [2]: 61.7%
